Source: PubChem
In the library only some 1.7% were active in any assay of this set; here they are far more common.
SR-BI uptake up – SR-BI HDL lipid transfer activation; hit rate 0.096% among 320,000; CHO ldlA[mSR-BI] cells, DiI-HDL uptake fluorescence, 3 h; 100 = double the neutral-control signal; activation, % at 12.5 µM;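 active means mean replicate activation of at least 60% and every replicate at or above 60%; inconclusive means mean or all-replicate condition met, but not both; inactive means mean below 60% and not all replicates reaching 60%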;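 further: 0% = median plate neutral-control signal and 100% = twice that signal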
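Material: SR-BI-overexpressing, LDLR-lacking CHO cells | Dosing: Single compound concentration, delivered by pin transfer | Probe or stimulus: Labelled HDL, 10 µg/mL | Signal: Bottom-read cell fluorescence after medium removal, ex 550/em 595 nm | Schedule: 3 h, 37 °C | Evaluation: HDL uptake via cellular fluorescence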
SR-BI HDL uptake – inhibitors of mouse SR-BI mediated HDL lipid uptake; Q61009; hit rate 0.96% among 320,000; inhibition, % at 12.5 µM; ldlA[mSR-BI] CHO cells, DiI-HDL uptake fluorescence, 3 h; AID 488896;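 active means mean replicate inhibition of at least 70% and a set share of replicates each scoring 70 or more; inconclusive means meets just one of the two criteria; inactive means fails both criteria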;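 further: 0% = median of neutral control wells and 100% = median of positive control wells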
Target sequence (Q61009 whole entry, looked up): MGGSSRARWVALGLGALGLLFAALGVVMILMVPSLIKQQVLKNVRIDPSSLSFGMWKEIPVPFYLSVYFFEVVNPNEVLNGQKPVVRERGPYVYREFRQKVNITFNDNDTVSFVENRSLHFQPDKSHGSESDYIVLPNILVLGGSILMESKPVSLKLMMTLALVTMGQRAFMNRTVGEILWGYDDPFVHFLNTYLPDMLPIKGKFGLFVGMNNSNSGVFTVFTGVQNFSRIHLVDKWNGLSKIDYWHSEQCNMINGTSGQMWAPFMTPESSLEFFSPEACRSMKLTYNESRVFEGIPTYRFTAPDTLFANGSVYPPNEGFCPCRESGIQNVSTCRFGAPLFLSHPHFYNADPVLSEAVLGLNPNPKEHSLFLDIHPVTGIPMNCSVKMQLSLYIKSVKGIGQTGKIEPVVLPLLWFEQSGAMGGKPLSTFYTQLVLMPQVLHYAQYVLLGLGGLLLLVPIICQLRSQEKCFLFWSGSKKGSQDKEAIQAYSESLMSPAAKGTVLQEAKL
Statin myotox sup – suppressors of simvastatin-induced myotoxicity in C2C12 myotubes; ATP luminescence, 48 h; scaled: DMSO 0, geranylgeraniol control 100; rescue of ATP level, % at 7.49 µM; hit rate 0.78% among 330,000; AID 602340;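 active means mean ATP rescue above about 67%, or every replicate alone reaching that limit, limit read from the data, passing the limit was not always enough; inconclusive means no clear call, values can overlap the other calls; inactive means mean under the limit and some replicate under it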;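 further: myotubes were challenged with 10 µM simvastatin during compound exposure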
Vif inh – HIV Vif inhibition; HEK293T cells, Vif self-association by quenched fluorescence, imaging, 24 h; inhibition, % at 7.49 µM; hit rate 0.35% among 340,000; AID 602346; in the data active means inhibition above about 50%, passing the limit was not always enough; inconclusive means no clear call, values can overlap the other calls; inactive means below about 31%
* = called active by the depositor; u = inconclusive; x = no result given.

SMILES	SR-BI uptake up	SR-BI HDL uptake	Statin myotox sup	Vif inh
C[C@@H]1CN([C@@H](C)CO)C(=O)c2cc(NC(=O)c3ccncc3)ccc2O[C@@H](C)CCCCO[C@@H]1CN(C)Cc1ccc(C(F)(F)F)cc1	x	x	120.6*	x
COc1ccc(CC(=O)OCC(=O)NCc2ccccc2Cl)cc1OC	80.0*	-80.0	x	-2.3
C[C@H](CO)N1C[C@H](C)[C@H](CN(C)C(=O)C2CCC2)Oc2cc(C#CC3CC3)ccc2S1(=O)=O	x	x	7.8	x
CCN(CC)CCNC(=O)C12CC3CC(C)(CC(C)(C3)C1)C2	15.7	-15.7	-2.0	68.4*
CCOc1ccc2nc(NS(=O)(=O)c3ccc(NC(C)=O)cc3)sc2c1	-18.0	18.1	-7.7	4.4
COc1ccc(CCNC(=O)c2ccc(N3CCCCS3(=O)=O)cc2)cc1OC	-78.9	78.9*	-24.8	-1.4
COc1ccc(OC)c(CNc2ccc3c(c2)CCC3)c1	-9.9	9.9	-15.9	-10.3
COc1ccc(OC)c(/C=C/C(=O)Nc2cccc(S(=O)(=O)NC3=NCCCCC3)c2)c1	-65.2	65.2	16.0	7.5
C[C@@H]1CCCCO[C@H](CN(C)S(=O)(=O)c2ccc(F)cc2)[C@@H](C)CN([C@H](C)CO)C(=O)c2cc(NS(C)(=O)=O)ccc2O1	x	x	-3.6	x
CS(=O)(=O)N1CCN(C(=O)c2cc(-c3ccncc3)nc3ccc(Cl)cc23)CC1	13.8	-13.8	107.9*	-0.7
C[C@@H]1CCCCO[C@@H](CN(C)S(=O)(=O)c2ccc(F)cc2)[C@H](C)CN([C@@H](C)CO)C(=O)c2cc(NC(=O)Nc3cccc4ccccc34)ccc2O1	x	x	83.6*	x
CCc1ccc(OCc2cccc(C(=O)N/N=C\c3cnn(C)c3C)c2)cc1	-91.5	91.5*	-0.5	2.5
O=C(C[C@H]1CC[C@@H]2[C@H](COC[C@H](O)CN2S(=O)(=O)c2cccc(F)c2)O1)NC1CCC1	x	x	-8.1	x
COc1ccccc1/C=C(\NC(=O)c1ccc(OC)c(OC)c1)C(=O)Nc1cccc([N+](=O)[O-])c1	-74.0	74.0*	x	-0.4
COc1ccc(CCN2C(=O)C=CC2=O)cc1OC	9.9	-9.9	x	3.4
Cn1c2ccccc2c2cc(C(=O)NNC(=O)CCl)sc21	-16.4	16.4	x	6.5
CO[C@H]1CN(C)C(=O)c2ccc(NS(=O)(=O)c3cn(C)cn3)cc2OC[C@H](C)N(Cc2cccc(F)c2)C[C@H]1C	x	x	6.4	x
O=C(CCCN1C(=O)/C(=C/c2cccs2)SC1=S)NNC(=O)c1ccccc1O	-103.7	103.7*	x	-4.0
C/C=C/c1cnc2c(c1)C(=O)N([C@H](C)CO)C[C@H](C)[C@@H](CN(C)C(=O)c1cnccn1)O2	x	x	-1.1	x
N#CCc1c(C#N)c(N)nc(N2CCN(S(=O)(=O)c3ccccc3)CC2)c1C#N	-13.8	13.8	83.6*	14.8
NC(=O)CCc1c[nH]c2ccccc12	12.5	-12.5	109.1*	10.5
COc1ccc(Cl)cc1C(=O)Nc1ccc(NC(=O)c2ccco2)cc1	-82.2	82.2*	-44.1	x
CS(=O)(=O)N1CCN(C(=O)c2cc(-c3ccccc3)nc3ccccc23)CC1	-0.4	0.4	19.2	x
COc1ccc(NC(=O)N(C)C[C@H]2Oc3ccc(NS(=O)(=O)c4ccc(F)cc4)cc3CC(=O)N([C@@H](C)CO)C[C@@H]2C)cc1	x	x	-1.5	x
CCn1cnc2scc(-c3ccccc3)c2c1=O	10.9	-10.9	x	0.9
SMILES	SR-BI uptake up	SR-BI HDL uptake	Statin myotox sup	Vif inh
Cc1nc(C)c(C(=O)C2=C(O)C(=O)N(CCCn3ccnc3)C2c2ccc(Cl)cc2)s1 (configuration not stated)	23.9	-23.9	127.9*	3.3
Cn1c(=O)c2ncn(CC(=O)Nc3ccc4c5c(cccc35)CC4)c2n(C)c1=O	0.9	-0.9	29.9	-3.5
CC=Cc1ccc2n(c1=O)C[C@H]1[C@H](CO)[C@@H](C(=O)N3CCc4ccccc4C3)[C@@H]2N1CCC (mixture of isomers)	x	x	-49.0	x
CC(C)NC(=O)N(C)C[C@H]1OCCCC[C@H](C)Oc2ccc(NC(=O)c3ccncc3)cc2C(=O)N([C@@H](C)CO)C[C@@H]1C	x	x	8.6	x
CC(=O)Oc1ccc(-c2ccc(C(=O)Nc3cccc(S(=O)(=O)N4CCOCC4)c3)cc2)cc1	-81.5	81.5*	x	-6.5
CC1CCc2sc3nc(NCc4ccco4)n4ncnc4c3c2C1 (configuration not stated)	-4.0	4.0	16.5	3.1
COc1ccc(CN2[C@@H](CO)[C@@H]3c4ccccc4N(C(=O)CC(F)(F)F)C[C@@H]32)cc1	x	x	10.1	x
CC12CN3CC(C)(CN(C1)C3c1ccc(Cl)cc1Cl)C2O (configuration not stated)	79.0*	-79.0	0.2	5.1
Cc1ccc(N2CC(C(=O)Nc3ccc(N(C)C)cc3)CC2=O)cc1C (configuration not stated)	1.8	-1.8	147.7*	-13.2
C[C@@H]1CN([C@@H](C)CO)S(=O)(=O)c2ccc(C3=CCCCC3)cc2O[C@@H]1CN(C)C(=O)C1CCOCC1	x	x	-2.0	x
COc1ccc(CN2CC(C(=O)NCCCN3CCOCC3)CC2=O)cc1 (configuration not stated)	x	x	98.5*	-0.3
COc1cccc(-c2csc(N3CCN(C(=O)Nc4ccccc4OC)CC3)n2)c1	-44.7	44.7	77.1*	122.3*
CCOc1ccc(/C=N/NC(=O)Cc2csc(Nc3cccc(C(F)(F)F)c3)n2)c(OCC)c1	-81.1	81.1*	4.0	-9.7
COCCCN1CC(=O)N2C(c3cccc(OC)c3)c3[nH]c4ccccc4c3C[C@H]2C1=O (some centres not stated)	-22.7	22.7	26.9	-9.6
COc1cc(NC(=O)c2ccccc2[N+](=O)[O-])ccc1NC(=O)c1cc2ccccc2o1	-76.6	76.6*	x	-0.6
CCOc1ccc(C(=O)Nc2cccc(NC(=O)c3cccs3)c2)cc1[N+](=O)[O-]	-43.3	43.3	-27.3	-8.4
C[C@H](CO)N1C[C@H](C)[C@@H](CN(C)CC2CCOCC2)Oc2cc(-c3cccnc3)ccc2S1(=O)=O	x	x	-12.1	x
CCOC(=O)C1=C(C)C(c2ccccc2O)NC(=O)N1 (configuration not stated)	2.8	-2.8	86.6*	-2.6
O=C(O)C1=NN(c2ccccc2)C(=O)CC1	14.5	-14.5	7.0	1.5
Cc1ccc(NC(=O)c2cc(NC(=O)c3ccco3)ccc2N2CCCCC2)cc1	-72.6	72.6*	-23.3	-7.4
O=C(N/N=C/c1cccc([N+](=O)[O-])c1)c1ccc(Br)cc1	-46.5	46.5	x	-3.1
C[C@@H]1CN([C@H](C)CO)C(=O)c2cccc(NC(=O)c3ccc(-c4nccs4)cc3)c2O[C@@H]1CN(C)C(=O)Nc1ccc(F)cc1	x	x	87.2*	x
O=C(NC1CCC1)[C@@H]1[C@@H](CO)[C@@H]2Cn3c(ccc(-c4ccc(F)cc4)c3=O)[C@@H]2N1Cc1ccccn1	x	x	-21.2	x
Nc1c(C(=O)Nc2ccccc2)sc2nc3c(c(-c4ccco4)c12)CCCC3	-31.5	31.5	x	12.4
COc1ccc(N2C(=O)c3ccc(NC(C)=O)cc3C2=O)cc1	19.6	-19.6	-17.0	1.4
Fc1ccccc1CNc1cc(Cl)cc(Cl)c1	23.6	-23.6	56.5	118.7*
C[C@H](NS(=O)(=O)c1c(Cl)cccc1Cl)C(=O)NNC(=O)COc1ccccc1F	-11.2	11.2	-5.7	52.5*
Cc1ccccc1SCC(=O)NNC(=O)c1ccccc1O	-78.9	78.9*	7.3	-9.2
